Test results reported in ChEMBL document CHEMBL1770075, “Thermal solvent-free synthesis of novel pyrazolyl chalcones and pyrazolines as potential antimicrobial agents” (2011).
Values after ≈ are worked out from the molar mass of the structure shown.

Experiments:
Assay type in all cases: functional
Escherichia coli [1] = assay: Antibacterial activity against Escherichia coli ATCC 25922 after 24 hrs by broth dilution method; details: ATCC 25922, 24 h
Staphylococcus aureus [2] = assay: Antibacterial activity against methicillin-resistant Staphylococcus aureus after 24 hrs by disk diffusion method
Talaromyces marneffei [3] = assay: Antifungal activity against Penicillium marneffei after 48 hrs
In short: (§1)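 Broth with two-fold serial dilutions of compound was inoculated with 1.6 × 10⁴–6 × 10⁴ c.f.u/ml and incubated at 35 °C. MIC is the lowest concentration that arrests growth. For MFC, 0.1 ml was spread on agar, colonies were counted after 48 h at 35 °C, and the endpoint was the lowest concentration killing 99.9%.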

Talaromyces marneffei [4] = assay: Antifungal activity against Penicillium marneffei after 48 hrs by agar diffusion method
Candida albicans [5] = assay: Antifungal activity against Candida albicans after 48 hrs; in short: as §1
[6] = tested on: Trichophyton mentagrophytes; assay: Antifungal activity against Trichophyton mentagrophytes after 48 hrs; in short: as §1
Klebsiella pneumoniae [7] = assay: Antibacterial activity against clinical isolate of Klebsiella pneumoniae after 24 hrs by broth dilution method
Pseudomonas aeruginosa [8] = assay: Antibacterial activity against Pseudomonas aeruginosa ATCC 27853 after 24 hrs by broth dilution method; details: ATCC 27853, 24 h
Streptococcus pyogenes [9] = assay: Bactericidal activity against clinical isolate of Streptococcus pyogenes after 18 to 24 hrs by colony counting method
Staphylococcus aureus [10] = assay: Antibacterial activity against methicillin-resistant Staphylococcus aureus after 24 hrs by broth dilution method
Streptococcus pyogenes [11] = assay: Antibacterial activity against clinical isolate of Streptococcus pyogenes after 24 hrs by broth dilution method
Candida albicans [12] = assay: Antifungal activity against Candida albicans after 48 hrs by agar diffusion method
Klebsiella pneumoniae [13] = assay: Antibacterial activity against clinical isolate of Klebsiella pneumoniae after 24 hrs by disk diffusion method
Staphylococcus aureus [14] = assay: Bactericidal activity against methicillin-resistant Staphylococcus aureus after 18 to 24 hrs by colony counting method
In short: (§2)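 Colonies were counted after 18–24 h at 35 °C. MBC is the lowest concentration that kills 99.9% of the inoculum.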

Streptococcus pyogenes [15] = assay: Antibacterial activity against clinical isolate of Streptococcus pyogenes after 24 hrs by disk diffusion method
Pseudomonas aeruginosa [16] = assay: Antibacterial activity against Pseudomonas aeruginosa ATCC 27853 after 24 hrs by disk diffusion method
Aspergillus fumigatus [17] = assay: Antifungal activity against Aspergillus fumigatus after 48 hrs by agar diffusion method
Klebsiella pneumoniae [18] = assay: Bactericidal activity against clinical isolate of Klebsiella pneumoniae after 18 to 24 hrs by colony counting method
Escherichia coli [19] = assay: Bactericidal activity against Escherichia coli ATCC 25922 after 18 to 24 hrs by colony counting method; in short: as §2
[20] = tested on: Trichophyton mentagrophytes; assay: Antifungal activity against Trichophyton mentagrophytes after 48 hrs by agar diffusion method
Pseudomonas aeruginosa [21] = assay: Bactericidal activity against Pseudomonas aeruginosa ATCC 27853 after 18 to 24 hrs by colony counting method; in short: as §2
Aspergillus fumigatus [22] = assay: Antifungal activity against Aspergillus fumigatus after 48 hrs; in short: as §1
Escherichia coli [23] = assay: Antibacterial activity against Escherichia coli ATCC 25922 after 24 hrs by disk diffusion method
Talaromyces marneffei [24] = assay: Antifungal activity against Penicillium marneffei after 48 hrs by Halo zone test
Aspergillus fumigatus [25] = assay: Antifungal activity against Aspergillus fumigatus after 48 hrs by Halo zone test
[26] = tested on: Trichophyton mentagrophytes; assay: Antifungal activity against Trichophyton mentagrophytes after 48 hrs by Halo zone test
Candida albicans [27] = assay: Antifungal activity against Candida albicans after 48 hrs by Halo zone test

| SMILES | MIC (Escherichia coli [1]) | diameter of the inhibition zone (DIZ) (Staphylococcus aureus [2]) | MFC (Talaromyces marneffei [3]) | MIC (Talaromyces marneffei [3]) | diameter of the inhibition zone (DIZ) (Talaromyces marneffei [4]) | MFC (Candida albicans [5]) | MIC (Candida albicans [5]) | MFC [6] | MIC [6] | MIC (Klebsiella pneumoniae [7]) | MIC (Pseudomonas aeruginosa [8]) | MBC (Streptococcus pyogenes [9]) | MIC (Staphylococcus aureus [10]) | MIC (Streptococcus pyogenes [11]) | diameter of the inhibition zone (DIZ) (Candida albicans [12]) | diameter of the inhibition zone (DIZ) (Klebsiella pneumoniae [13]) | MBC (Staphylococcus aureus [14]) | diameter of the inhibition zone (DIZ) (Streptococcus pyogenes [15]) | MFC (Aspergillus fumigatus [22]) | MIC (Aspergillus fumigatus [22]) | other results |
| --- | --- | --- | --- | --- | --- | --- | --- | --- | --- | --- | --- | --- | --- | --- | --- | --- | --- | --- | --- | --- | --- |
| Cc1nn(-c2ccccc2)c(Cl)c1C1CC(C2C(=O)N(C)C(=O)N(C)C2=O)=NN1 (stereo not drawn) | 25 µg/mL (≈ 60.3 µM) | 16.5 mm | > 100 µg/mL | 50 µg/mL (≈ 121 µM) | 14.2 mm | 100 µg/mL (≈ 241 µM) | 25 µg/mL (≈ 60.3 µM) | 100 µg/mL (≈ 241 µM) | 25 µg/mL (≈ 60.3 µM) | 50 µg/mL (≈ 121 µM) | 50 µg/mL (≈ 121 µM) | 50 µg/mL (≈ 121 µM) | 50 µg/mL (≈ 121 µM) | 25 µg/mL (≈ 60.3 µM) | 20.8 mm | 15.7 mm | 100 µg/mL (≈ 241 µM) | 17.1 mm | 100 µg/mL (≈ 241 µM) | 25 µg/mL (≈ 60.3 µM) | diameter of the inhibition zone (DIZ) (Pseudomonas aeruginosa [16]): 21.8 mm; diameter of the inhibition zone (DIZ) (Aspergillus fumigatus [17]): 17.4 mm; MBC (Klebsiella pneumoniae [18]): 100 µg/mL (≈ 241 µM); MBC (Escherichia coli [19]): 100 µg/mL (≈ 241 µM); diameter of the inhibition zone (DIZ) [20]: 16.9 mm; MBC (Pseudomonas aeruginosa [21]): 100 µg/mL (≈ 241 µM); diameter of the inhibition zone (DIZ) (Escherichia coli [23]): 19.6 mm |
| Cc1nn(-c2ccccc2)c(Cl)c1C1CC(C2C(=O)NC(=S)NC2=O)=NN1 (stereo not drawn) | 50 µg/mL (≈ 124 µM) | 14.2 mm | > 100 µg/mL | > 100 µg/mL | 13.1 mm | 100 µg/mL (≈ 248 µM) | 50 µg/mL (≈ 124 µM) | 100 µg/mL (≈ 248 µM) | 25 µg/mL (≈ 62.1 µM) | 50 µg/mL (≈ 124 µM) | 50 µg/mL (≈ 124 µM) | 100 µg/mL (≈ 248 µM) | 100 µg/mL (≈ 248 µM) | 50 µg/mL (≈ 124 µM) | 20.2 mm | 14.4 mm | > 100 µg/mL | 15.2 mm | 100 µg/mL (≈ 248 µM) | 25 µg/mL (≈ 62.1 µM) | diameter of the inhibition zone (DIZ) (Pseudomonas aeruginosa [16]): 18.2 mm; diameter of the inhibition zone (DIZ) (Aspergillus fumigatus [17]): 16.2 mm; MBC (Klebsiella pneumoniae [18]): > 100 µg/mL; MBC (Escherichia coli [19]): 100 µg/mL (≈ 248 µM); diameter of the inhibition zone (DIZ) [20]: 15.8 mm; MBC (Pseudomonas aeruginosa [21]): 100 µg/mL (≈ 248 µM); diameter of the inhibition zone (DIZ) (Escherichia coli [23]): 19.1 mm |
| COC1=CC(=O)C[C@@H](C)[C@]12Oc1c(Cl)c(OC)cc(OC)c1C2=O [GRISEOFULVIN] |  |  | 25 µg/mL (≈ 70.9 µM) | 12.5 µg/mL (≈ 35.4 µM) |  | 12.5 µg/mL (≈ 35.4 µM) | 6.25 µg/mL (≈ 17.7 µM) | 25 µg/mL (≈ 70.9 µM) | 6.25 µg/mL (≈ 17.7 µM) |  |  |  |  |  |  |  |  |  | 25 µg/mL (≈ 70.9 µM) | 12.5 µg/mL (≈ 35.4 µM) | diameter of the inhibition zone (DIZ) (Talaromyces marneffei [24]): 20 mm; diameter of the inhibition zone (DIZ) (Aspergillus fumigatus [25]): 27 mm; diameter of the inhibition zone (DIZ) [26]: 24 mm; diameter of the inhibition zone (DIZ) (Candida albicans [27]): 30 mm |
| Cc1nn(-c2ccccc2)c(Cl)c1/C=C/C(=O)C1C(=O)NC(=O)NC1=O | 12.5 µg/mL (≈ 33.5 µM) | 20.2 mm | 25 µg/mL (≈ 67.1 µM) | 12.5 µg/mL (≈ 33.5 µM) | 14.1 mm | 25 µg/mL (≈ 67.1 µM) | 12.5 µg/mL (≈ 33.5 µM) | 25 µg/mL (≈ 67.1 µM) | 12.5 µg/mL (≈ 33.5 µM) | 12.5 µg/mL (≈ 33.5 µM) | 12.5 µg/mL (≈ 33.5 µM) | 25 µg/mL (≈ 67.1 µM) | 12.5 µg/mL (≈ 33.5 µM) | 12.5 µg/mL (≈ 33.5 µM) | 25.5 mm | 17.1 mm | 50 µg/mL (≈ 134 µM) | 22.2 mm | 25 µg/mL (≈ 67.1 µM) | 12.5 µg/mL (≈ 33.5 µM) | diameter of the inhibition zone (DIZ) (Pseudomonas aeruginosa [16]): 27.2 mm; diameter of the inhibition zone (DIZ) (Aspergillus fumigatus [17]): 21.3 mm; MBC (Klebsiella pneumoniae [18]): 25 µg/mL (≈ 67.1 µM); MBC (Escherichia coli [19]): 50 µg/mL (≈ 134 µM); diameter of the inhibition zone (DIZ) [20]: 17.1 mm; MBC (Pseudomonas aeruginosa [21]): 25 µg/mL (≈ 67.1 µM); diameter of the inhibition zone (DIZ) (Escherichia coli [23]): 24.8 mm |
